Our source for the EC50, Activity and fold change (FC) values is ChEMBL document CHEMBL3124788, “Identification of human presequence protease (hPreP) agonists for the treatment of Alzheimer's disease” (Eur J Med Chem, 2014).

Active and inactive are the calls of the source. The rule behind the calls is not given here.

The target of assay [1] is T1, Presequence protease, mitochondrial (Homo sapiens, UniProt Q5JRX3).
T1 sequence (Q5JRX3 whole entry): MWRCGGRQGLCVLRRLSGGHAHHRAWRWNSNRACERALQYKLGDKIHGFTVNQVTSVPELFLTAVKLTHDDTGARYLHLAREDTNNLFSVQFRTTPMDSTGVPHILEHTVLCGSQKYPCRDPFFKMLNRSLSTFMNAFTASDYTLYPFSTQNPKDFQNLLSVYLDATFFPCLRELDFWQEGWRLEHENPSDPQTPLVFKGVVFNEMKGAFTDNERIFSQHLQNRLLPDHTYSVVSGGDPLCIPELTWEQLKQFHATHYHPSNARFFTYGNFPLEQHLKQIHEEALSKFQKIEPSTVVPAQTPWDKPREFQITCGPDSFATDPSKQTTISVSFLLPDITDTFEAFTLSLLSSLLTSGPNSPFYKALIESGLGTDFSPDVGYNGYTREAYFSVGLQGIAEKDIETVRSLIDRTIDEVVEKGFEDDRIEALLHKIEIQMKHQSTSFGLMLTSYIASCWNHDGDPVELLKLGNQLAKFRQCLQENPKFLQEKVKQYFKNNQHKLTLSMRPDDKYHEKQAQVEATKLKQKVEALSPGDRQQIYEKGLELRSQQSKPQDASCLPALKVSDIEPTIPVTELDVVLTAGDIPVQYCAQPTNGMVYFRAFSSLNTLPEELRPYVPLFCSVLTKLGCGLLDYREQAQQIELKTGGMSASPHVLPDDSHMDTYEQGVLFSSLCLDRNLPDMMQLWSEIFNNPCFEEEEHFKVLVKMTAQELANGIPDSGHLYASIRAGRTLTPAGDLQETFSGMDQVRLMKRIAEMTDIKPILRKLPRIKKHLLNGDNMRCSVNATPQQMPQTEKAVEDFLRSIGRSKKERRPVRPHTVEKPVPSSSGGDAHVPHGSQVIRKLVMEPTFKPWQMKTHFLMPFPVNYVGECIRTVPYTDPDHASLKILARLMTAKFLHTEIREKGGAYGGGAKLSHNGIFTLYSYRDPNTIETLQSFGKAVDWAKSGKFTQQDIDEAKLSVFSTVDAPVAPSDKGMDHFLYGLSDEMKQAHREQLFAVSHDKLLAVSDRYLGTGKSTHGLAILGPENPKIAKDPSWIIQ
Briefly: Agonist activity at human PreP assessed as degradation of fluorogenic substrate V measured for 10 mins by fluorometric analysis.

The target in assay [2] is T1, Presequence protease, mitochondrial. Briefly: Agonist activity at human PreP assessed as degradation of ATP synthase pF1beta subunit (2 to 56) after 2.5 hrs by Immunoblotting assay. The settings on record: in the assay text read “(2 to 54)” for “(2 to 56)”. In short, it runs like this:
(§1)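 Purified human PreP (1 μg) incubated with biotin-labeled pF1β (2–54) presequence peptide (0.02 μg) in 20 mM HEPES-KOH pH 8.0, 10 mM MgCl2, with compound at 0.00001–100 μM, for 2.5 h. Reactions were stopped with sample buffer and resolved on 12% Bis-Tris gel. Blot probed with anti-F1β (1:2000), HRP anti-rabbit, ECL. Bands quantified by densitometry versus hPreP alone. EC50 from nonlinear log(agonist) vs normalized response fit.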
(In general: In western blotting, separated proteins are transferred to a membrane and probed.)

For assay [3], the target named is T2, Presequence protease, mitochondrial (Homo sapiens) (UniProt Q5JRX3).
T2 sequence (whole entry): T1 sequence (Q5JRX3 whole entry)
Briefly: Agonist activity at human PreP assessed as degradation of ATP synthase pF1beta subunit (2 to 54) after 2.5 hrs by Immunoblotting assay.

Assay [4] deals with T2, Presequence protease, mitochondrial (Homo sapiens). Briefly: Agonist activity at human PreP assessed as degradation of biotin-labeled amyloid beta (1 to 42) after 2.5 hrs by Immunoblotting assay relative to control. In short, it runs like this:
(§2)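 Biotin-labeled Aβ(1–42) (0.02 μg) incubated 2.5 h with 1 μg purified hPreP in 20 mM HEPES-KOH pH 8.0 with 10 mM MgCl2, compound 0.00001–100 μM. Products were run on 12% Bis-Tris gel and transferred to nitrocellulose. Membrane dried and blocked in 2% milk-PBS, then probed with ExtrAvidin peroxidase and ECL. Degradation measured relative to enzyme alone. EC50 from nonlinear log(agonist) vs normalized response regression.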

The target is the same in assay [5]. Briefly: Agonist activity at human PreP assessed as degradation of ATP synthase pF1beta subunit (2 to 54) at 1 uM after 2.5 hrs by Immunoblotting assay.
The target is the same in assay [6]. Briefly: (§3) Agonist activity at human PreP assessed as degradation of biotin-labeled amyloid beta (1 to 42) after 2.5 hrs by Immunoblotting assay. In short, it runs like this:
as §2

For assay [7], the target named is T1, Presequence protease, mitochondrial. The description is as §3. An outline of the steps: as §2
The target of assay [8] is T2, Presequence protease, mitochondrial (Homo sapiens). Briefly: Agonist activity at human PreP assessed as degradation of ATP synthase pF1beta subunit (2 to 56) after 2.5 hrs by Immunoblotting assay relative to control. The note with it: in the assay text read “(2 to 54)” for “(2 to 56)”. In short, it runs like this:
as §1

The target is the same in assay [9]. Briefly: Agonist activity at human PreP assessed as degradation of biotin-labeled amyloid beta (1 to 42) up to 1 uM after 2.5 hrs by Immunoblotting assay. An outline of the steps:
as §2

For assay [10] the target is unchanged. Briefly: Agonist activity at human PreP assessed as degradation of fluorogenic substrate V at 1 uM measured for 10 mins by fluorometric analysis.

The EC50 is the concentration at which the effect is half-maximal. For the compound `O=[N+]([O-])c1ccc2c(c1)N(Cc1cc(Br)ccc1O)C(c1cc(Br)ccc1O)N2Cc1cc(Br)ccc1O` (stereo not given), the EC50 was 57 nM in [1], 601 nM in assay [2] and 402 nM in [7]. In addition, the Activity entry in [3] is “Dose-dependent effect”; in assay [4], 54%; in assay [6], “Dose-dependent effect”; in assay [8], 55%. Also, the outcome in assay [5] and in [9] was Active. Besides, in [10], the fold change (FC) came out at 1.8.
